Measured values: PMC4829539 (International Journal of Medical Sciences, 2016)
Like-named read-outs stand apart in the source and are kept apart here.

Columns and labels:
[1] = from DMNs, rats; cited from earlier work
[2] = mice; cited from earlier work
[3] = type: in vivo, Male Wistar rats; conditions: rats, i.v., LC-MS/MS
Method in brief: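 Anaesthetised 10-week-old male Wistar rats (pentobarbital 50 mg/kg, 37°C) received test compound 5.0 mg/kg i.v. via jugular vein, in saline. DMN array applied to shaved abdomen (2.0 m/s, then 2.5 N for 1-3 min). 2 µL ISF drawn from pore at 15, 30, 45, 60, 75, 90, 120 min; femoral-vein plasma sampled. Positive-ESI LC-MS/MS quantification; mean ± SE, unpaired t-test.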

[4] = n = 4, cited from earlier work
[5] = rats; cited from earlier work

For low-molecular-weight heparin [LMWH], the “Physiological availability (PA)” value [1] is listed as 81.5-102.3%.

For erythropoietin [EPO], the “Bioavailability (BA) from the DMNs” value [2] is given as 82.1-99.4%.

For insulin, the “Physiological availability (PA)” value [1] is given as 91.3-97.7%.

For `CN[C@H](CC(C)C)C(=O)N[C@H]1C(=O)N[C@@H](CC(N)=O)C(=O)N[C@H]2C(=O)N[C@H]3C(=O)N[C@H](C(=O)N[C@H](C(=O)O)c4cc(O)cc(O)c4-c4cc3ccc4O)[C@H](O)c3ccc(c(Cl)c3)Oc3cc2cc(c3O[C@@H]2O[C@H](CO)[C@@H](O)[C@H](O)[C@H]2O[C@H]2C[C@](C)(N)[C@H](O)[C@H](C)O2)Oc2ccc(cc2Cl)[C@H]1O` [VCM, Vancomycin], the “Mean concentration of VCM in plasma compared with ISF, early phase” value ([3]; 30 min after administration) is listed as “higher than that in ISF”, the “Concentration of VCM in ISF compared with plasma, after 30 min” value ([3]; after 30 min) is listed as “higher than that in plasma” and the “AUC, ISF” value ([4]; ISF by ultrafiltration probe) is listed as 75300 ± 7700 ng·h/mL. For the same compound, the “Tmax (average), ISF” value ([4]; ISF by ultrafiltration probe) was 39.6 min, the “AUC, blood” value ([4]; blood) was 89800 ± 15700 ng·h/mL and the “Cmax in the blood” value ([4]; blood) was 80.2 ± 18.5 µg/mL.

In the case of recombinant human growth hormone [rhGH], the “Bioavailability (BA) from the DMNs” value [5] is given as 87.5%.
